From ChEMBL document CHEMBL3098023, “Rationally designed hybrid molecules with appreciable COX-2 inhibitory and anti-nociceptive activities” (Bioorg Med Chem Lett, 2014) come the findings set out here.

In general, IC50 refers to the midpoint of a concentration-inhibition curve. A lower IC50 goes with higher potency.

Experiment [1] relates to Mus musculus. In words: Antinociceptive activity in Swiss albino mouse assessed as reduction in capsaicin-induced paw licking at 5 mg/kg, ip administered 30 mins prior to capsaicin-challenge. In kind it is functional, organism-based. The arrangement: dose 5 mg/kg. An outline of the steps:
(§1)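 Swiss albino mice (25–35 g) of either sex, acclimatized at least 1 h, each used once; groups of 6. Treatments given ip 30 min before intraplantar capsaicin (1.6 µg in 20 µL) into right hind paw; saline (0.5 mL) control, diclofenac 25 mg/kg reference, test doses 5 or 10 mg/kg. Time spent paw licking and twitching recorded over 10 min per animal.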

Experiment [2] addresses T1, Prostaglandin G/H synthase 1 (Ovis aries, UniProt P05979).
T1 sequence (P05979 whole entry): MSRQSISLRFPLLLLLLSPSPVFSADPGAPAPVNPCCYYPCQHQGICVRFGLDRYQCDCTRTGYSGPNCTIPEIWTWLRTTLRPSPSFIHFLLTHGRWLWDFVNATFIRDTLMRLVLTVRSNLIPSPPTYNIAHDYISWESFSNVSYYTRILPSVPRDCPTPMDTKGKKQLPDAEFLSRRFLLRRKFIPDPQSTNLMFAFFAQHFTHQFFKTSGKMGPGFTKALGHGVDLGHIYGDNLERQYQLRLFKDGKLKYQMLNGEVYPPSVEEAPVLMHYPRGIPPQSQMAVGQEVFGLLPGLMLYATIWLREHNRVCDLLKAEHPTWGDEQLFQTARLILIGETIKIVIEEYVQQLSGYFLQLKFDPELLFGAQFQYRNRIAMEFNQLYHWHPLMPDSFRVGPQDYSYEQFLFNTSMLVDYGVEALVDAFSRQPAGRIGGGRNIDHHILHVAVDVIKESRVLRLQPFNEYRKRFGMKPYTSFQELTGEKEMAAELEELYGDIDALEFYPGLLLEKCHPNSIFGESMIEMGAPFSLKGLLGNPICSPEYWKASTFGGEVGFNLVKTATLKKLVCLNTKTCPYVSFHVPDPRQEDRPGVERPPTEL
In words: Inhibition of ovine COX1 using arachidonic acid as substrate incubated for 10 mins prior to substrate addition measured after 2 mins by spectrophotometry. An outline of the steps:
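Ovine COX-1 with heme, preincubated 10 min at 37 °C with inhibitor at 10^-3 to 10^-6 M. Arachidonic acid reaction for 2 min, stopped with 1 M HCl, then stannous chloride. Prostaglandin quantified by competitive EIA with AChE tracer, Ellman's reagent read at 420 nm. Heat-inactivated enzyme for background. Run in duplicate; IC50 fitted from % inhibition against concentration.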

Experiment [3] relates to Mus musculus. Description: Antinociceptive activity in Swiss albino mouse assessed as reduction in capsaicin-induced paw licking at 10 mg/kg, ip administered 30 mins prior to capsaicin-challenge. The arrangement: dose 10 mg/kg. In kind it is functional, organism-based. An outline of the steps: as §1
Experiment [4] concerns the target T2, Prostaglandin G/H synthase 2 (Homo sapiens) (UniProt P35354).
T2 sequence (whole entry): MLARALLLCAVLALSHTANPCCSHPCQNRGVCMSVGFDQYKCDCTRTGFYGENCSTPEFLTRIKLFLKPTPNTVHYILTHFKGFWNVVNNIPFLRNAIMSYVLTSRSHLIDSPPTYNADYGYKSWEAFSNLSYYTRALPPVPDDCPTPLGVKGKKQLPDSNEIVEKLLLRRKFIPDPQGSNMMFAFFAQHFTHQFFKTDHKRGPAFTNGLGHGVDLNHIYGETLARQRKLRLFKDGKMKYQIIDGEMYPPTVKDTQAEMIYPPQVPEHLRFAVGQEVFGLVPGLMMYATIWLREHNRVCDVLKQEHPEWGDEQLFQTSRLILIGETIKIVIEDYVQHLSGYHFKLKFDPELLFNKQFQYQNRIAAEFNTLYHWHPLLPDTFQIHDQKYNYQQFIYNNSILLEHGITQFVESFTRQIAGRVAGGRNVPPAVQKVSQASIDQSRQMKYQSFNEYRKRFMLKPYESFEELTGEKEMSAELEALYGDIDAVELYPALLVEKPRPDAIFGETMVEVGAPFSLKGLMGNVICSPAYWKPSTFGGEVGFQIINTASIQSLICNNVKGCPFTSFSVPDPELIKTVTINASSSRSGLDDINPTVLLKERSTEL
In words: Inhibition of human recombinant COX2 using arachidonic acid as substrate at 10^-8 to 10^-5 M incubated for 10 mins prior to substrate addition measured after 2 mins by spectrophotometry. An outline of the steps:
(§2)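 Human recombinant COX-2 or ovine COX-1 with heme in reaction buffer, preincubated with inhibitor 10 min at 37 °C. Arachidonic acid then added for 2 min, stopped with 1 M HCl, followed by stannous chloride. Prostaglandin measured by AChE-tracer EIA, 18 h at room temperature, Ellman's development, absorbance at 420 nm. Boiled enzyme as background. Duplicates; IC50 from % inhibition versus concentration plot.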

Experiment [5] addresses T3, Prostaglandin G/H synthase 1 (Ovis aries) (UniProt P05979).
T3 sequence (whole entry): T1 sequence (P05979 whole entry)
In words: Inhibition of ovine COX1 using arachidonic acid as substrate at 10^-8 to 10^-5 M incubated for 10 mins prior to substrate addition measured after 2 mins by spectrophotometry. An outline of the steps: as §2

The subject of experiment [6] is Mus musculus. Description: Antinociceptive activity in Swiss albino mouse assessed as reduction in capsaicin-induced paw licking at 25 mg/kg, ip administered 30 mins prior to capsaicin-challenge. In kind it is functional, organism-based. Further details: dose 25 mg/kg. An outline of the steps:
as §1

Activity calls are given as the source filed them. No cut-off for these calls is given here.

Turning to `CC1=NN(c2cccc(Cl)c2)C(=O)/C1=C\c1cn(CCCCOc2cc(O)c3c(=O)cc(-c4ccccc4)oc3c2)c2ccccc12`, the outcome in experiment [1] and in experiment [3] was Active. Moreover, the IC50 in experiment [2] came out at 90 µM.

In the case of `O=C1Nc2ccccc2/C1=C/c1cn(CCCCOc2cc(O)c3c(=O)cc(-c4ccccc4)oc3c2)c2ccccc12`, the inhibition result in experiment [4] and in experiment [5] was “inactive” each time.

`O=C(O)Cc1ccccc1Nc1c(Cl)cccc1Cl`: the outcome in experiment [6] was Active.

Take `O=c1cc(-c2ccccc2)oc2cc(O)cc(O)c12` [CHRYSIN]: the midpoint of inhibition in experiment [2], the IC50, lay at 39.3 µM.

Take `CC1=NN(c2cccc(Cl)c2)C(=O)/C1=C\c1cn(CCCOc2cc(O)c3c(=O)cc(-c4ccccc4)oc3c2)c2ccccc12`: the result in experiment [1] was inactive. Also, the IC50 in experiment [2] is 118 µM. Moreover, in experiment [3], the outcome was Active.

As to `O=C1/C(=C\c2cn(CCCCOc3cc(O)c4c(=O)cc(-c5ccccc5)oc4c3)c3ccccc23)c2ccccc2N1c1c(Cl)cccc1Cl`, the inhibition entry in experiment [4] and in experiment [5] was “inactive” in each case.

Turning to `O=C1Nc2ccccc2/C1=C/c1cn(CCCOc2cc(O)c3c(=O)cc(-c4ccccc4)oc3c2)c2ccccc12`, the result in experiment [1] and in experiment [3] was inactive. In experiment [2], the IC50 was 102 µM.

Regarding `O=C1/C(=C\c2cn(CCCOc3cc(O)c4c(=O)cc(-c5ccccc5)oc4c3)c3ccccc23)c2ccccc2N1c1c(Cl)cccc1Cl`, the result in experiment [1] and in experiment [3] was Active. In experiment [2], this compound had an IC50 of 115 µM.
